The assay addresses Human immunodeficiency virus type 1 reverse transcriptase (Human immunodeficiency virus 1, UniProt Q72547). Briefly: Inhibition of HIV-1 reverse transcriptase. In outline:
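Antiviral activity measured in cells infected with the HIV-1-based vector pNLNgoMI/R-E. The vector expresses the murine cell-surface marker gene hsa from the nef reading frame, so vector-infected cells can be identified by that marker. Results are reported as EC50.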
`Fc1cccc(F)c1Cn1c(-c2c(F)cccc2F)nc2c(Cl)cccc21` displayed an EC50 of 400 nM.

`NC(=O)c1cccc2c1nc(-c1c(F)cccc1F)n2Cc1c(F)cccc1F`: the EC50 was 370 nM. This EC50 and that of the compound before are within 1.5-fold of each other. Consider `OCc1cccc2c1nc(-c1c(F)cccc1F)n2Cc1c(F)cccc1F`, for which the EC50 came out at 50 nM. Against the preceding compound, the EC50 is about 7.4-fold lower. The compound `COc1cccc2c1nc(-c1c(F)cccc1F)n2Cc1c(F)cccc1F` had an EC50 of 80 nM. Then `Cc1cccc2c1nc(-c1c(F)cccc1F)n2Cc1c(F)cccc1F`, with 440 nM.

Take `Nc1cccc2c1nc(-c1c(F)cccc1F)n2Cc1c(F)cccc1F`: the EC50 was found to be 530 nM.

`Fc1cccc(F)c1Cn1c(-c2c(F)cccc2F)nc2c(CCl)cccc21` displayed an EC50 of 160 nM. Against the preceding compound, the EC50 is about 3.3-fold lower. To `CNc1cccc2c1nc(-c1c(F)cccc1F)n2Cc1c(F)cccc1F` belongs 2400 nM; to `CCc1cccc2c1nc(-c1c(F)cccc1F)n2Cc1c(F)cccc1F`, 820 nM; to `N#CCc1cccc2c1nc(-c1c(F)cccc1F)n2Cc1c(F)cccc1F`, 60 nM. The compound `[N-]=[N+]=NCc1cccc2c1nc(-c1c(F)cccc1F)n2Cc1c(F)cccc1F` yielded an EC50 of 45 nM. To `Fc1cccc(F)c1Cn1c(-c2ccccc2)nc2ccccc21` belongs 6060 nM.

The compound `CC(=O)OCc1cccc2c1nc(-c1c(F)cccc1F)n2Cc1c(F)cccc1F` returned an EC50 of 60 nM. Take `O=[N+]([O-])c1cccc2c1nc(-c1c(F)cccc1F)n2Cc1c(F)cccc1F`: the EC50 is 450 nM. To `CC(=O)Nc1cccc2c1nc(-c1c(F)cccc1F)n2Cc1c(F)cccc1F` belongs 1650 nM. Then `CC(=O)N(C)c1cccc2c1nc(-c1c(F)cccc1F)n2Cc1c(F)cccc1F`, with 40 nM; and `Fc1cccc(F)c1Cn1c(-c2c(F)cccc2F)nc2ccccc21`, with 1700 nM.

`Cc1cccc2c1nc(-c1c(F)cccc1F)n2Cc1ccccc1` showed an EC50 of 750 nM. `COc1cccc(F)c1-c1nc2c(N)cccc2n1Cc1c(F)cccc1F`: the EC50 worked out at 2710 nM. Then `O=Cc1cccc2c1nc(-c1c(F)cccc1F)n2Cc1c(F)cccc1F`, with 100 nM; and `NCc1cccc2c1nc(-c1c(F)cccc1F)n2Cc1c(F)cccc1F`, with 1360 nM; and `Fc1cccc(F)c1Cn1c(-c2c(F)cccc2F)nc2c(Br)cccc21`, with 370 nM.

For the origin of these results see ChEMBL document CHEMBL1145980, “Molecular modeling calculations of HIV-1 reverse transcriptase nonnucleoside inhibitors: correlation of binding energy with biological activity for novel 2-aryl-substituted benzimidazole analogues” (J Med Chem, 2003).
